One experiment is filed under the species Homo sapiens. Briefly: Selectivity ratio of IC50 for TCPTP (unknown origin) to IC50 for GST-tagged PTP1B (unknown origin).
The target in experiment [1] is T1, M-phase inducer phosphatase 2 (Homo sapiens, UniProt P30305).
T1 sequence (P30305 whole entry): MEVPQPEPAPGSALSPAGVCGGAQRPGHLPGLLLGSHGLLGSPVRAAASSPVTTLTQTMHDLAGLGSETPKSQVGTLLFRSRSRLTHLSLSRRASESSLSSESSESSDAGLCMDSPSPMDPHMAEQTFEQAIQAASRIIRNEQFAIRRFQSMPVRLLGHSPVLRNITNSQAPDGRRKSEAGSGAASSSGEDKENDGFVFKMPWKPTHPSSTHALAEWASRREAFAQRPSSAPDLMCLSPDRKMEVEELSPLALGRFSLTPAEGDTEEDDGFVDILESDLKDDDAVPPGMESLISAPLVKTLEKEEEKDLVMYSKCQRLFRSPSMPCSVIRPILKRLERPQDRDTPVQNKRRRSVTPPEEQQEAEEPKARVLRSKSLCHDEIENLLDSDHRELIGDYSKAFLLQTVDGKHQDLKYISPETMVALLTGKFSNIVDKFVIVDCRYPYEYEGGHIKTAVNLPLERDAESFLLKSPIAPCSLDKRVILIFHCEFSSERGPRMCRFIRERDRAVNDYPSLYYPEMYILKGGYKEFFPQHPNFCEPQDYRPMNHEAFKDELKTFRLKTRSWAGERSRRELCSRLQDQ
Description: Inhibition of CDC25B (unknown origin).

For experiment [2], the target named is Receptor-type tyrosine-protein phosphatase F (Homo sapiens, UniProt P10586). Description: Inhibition of LAR (unknown origin).
Experiment [3] has as its target T2, Tyrosine-protein phosphatase non-receptor type 1 (Rattus norvegicus) (UniProt P20417).
T2 sequence (whole entry): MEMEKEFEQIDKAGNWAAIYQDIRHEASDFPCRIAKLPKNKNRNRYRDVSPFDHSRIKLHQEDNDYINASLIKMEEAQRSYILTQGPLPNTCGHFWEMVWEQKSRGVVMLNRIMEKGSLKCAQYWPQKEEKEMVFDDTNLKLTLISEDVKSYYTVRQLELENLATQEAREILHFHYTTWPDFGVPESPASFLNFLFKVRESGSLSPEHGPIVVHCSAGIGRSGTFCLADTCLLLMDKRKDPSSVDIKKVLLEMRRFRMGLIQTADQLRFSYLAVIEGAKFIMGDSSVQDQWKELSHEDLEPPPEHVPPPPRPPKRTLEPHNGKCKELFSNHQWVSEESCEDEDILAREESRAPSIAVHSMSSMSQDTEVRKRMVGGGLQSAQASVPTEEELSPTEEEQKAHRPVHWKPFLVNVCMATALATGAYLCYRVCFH
Briefly: Inhibition of PTP1B in rat L6 cells assessed as insulin-stimulated 2-deoxy-[3H]-deoxy-glucose uptake at 10 uM preincubated for 2 hrs followed by insulin challenge for 30 mins. It is filed as cell-based. An outline of the steps:
(§1)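 Differentiated L6 myotubes were serum-starved 2 h, treated with compound, then stimulated with 10 nM insulin for 30 min. Cells were washed in HEPES-buffered saline, pH 7.4, and incubated 15 min with 2-deoxy-[3H]-glucose. After ice-cold PBS washes they were lysed in 0.1% Triton X-100 and radioactivity was counted. Data are averages of at least three independent replicates.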

The target of experiment [4] is T2, Tyrosine-protein phosphatase non-receptor type 1 (Rattus norvegicus). Description: Inhibition of PTP1B in rat L6 cells assessed as insulin-induced Akt phosphorylation preincubated for 2 hrs followed by insulin challenge for 10 mins by Western blotting analysis. It is filed as cell-based. An outline of the steps: (§2)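 Rat L6 myoblasts were differentiated in DMEM with 2% FBS and used as myotubes 5–7 days later. They were serum-starved 2 h, treated with compound 2 h (0.2% DMSO vehicle), then given 10 nM insulin for 10 min. Lysates were run on 8% SDS-PAGE and immunoblotted for phospho-Akt (Ser473), with β-actin as loading control.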
(In general: In western blotting, separated proteins are transferred to a membrane and probed.)

Experiment [5] concerns the target Tyrosine-protein phosphatase non-receptor type 6 (Homo sapiens, UniProt P29350). Description: Inhibition of SHP-1 (unknown origin).
The target in experiment [6] is T3, Tyrosine-protein phosphatase non-receptor type 1 (Homo sapiens, UniProt P18031).
T3 sequence (P18031 whole entry): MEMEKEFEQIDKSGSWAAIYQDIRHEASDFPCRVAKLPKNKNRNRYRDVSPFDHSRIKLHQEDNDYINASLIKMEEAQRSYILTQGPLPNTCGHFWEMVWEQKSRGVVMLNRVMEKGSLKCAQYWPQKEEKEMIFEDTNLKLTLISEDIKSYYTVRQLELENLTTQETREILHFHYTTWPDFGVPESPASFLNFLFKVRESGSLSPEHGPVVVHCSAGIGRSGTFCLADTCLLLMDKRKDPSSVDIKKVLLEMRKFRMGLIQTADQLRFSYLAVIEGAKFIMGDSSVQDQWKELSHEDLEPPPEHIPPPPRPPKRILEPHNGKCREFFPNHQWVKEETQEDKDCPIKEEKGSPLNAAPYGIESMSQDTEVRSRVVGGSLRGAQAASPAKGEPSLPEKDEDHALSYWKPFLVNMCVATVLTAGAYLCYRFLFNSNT
Briefly: Inhibition of GST-tagged PTP1B (unknown origin) using pNPP as substrate measured for 2 mins by colorimetric analysis.

The target of experiment [7] is T2, Tyrosine-protein phosphatase non-receptor type 1 (Rattus norvegicus). Briefly: Inhibition of PTP1B in rat L6 cells assessed as insulin-stimulated 2-deoxy-[3H]-deoxy-glucose uptake at 20 uM preincubated for 2 hrs followed by insulin challenge for 30 mins. It is filed as cell-based. The essentials: as §1
Experiment [8] addresses T4, Tyrosine-protein phosphatase non-receptor type 2 (Homo sapiens, UniProt P17706).
T4 sequence (P17706 whole entry): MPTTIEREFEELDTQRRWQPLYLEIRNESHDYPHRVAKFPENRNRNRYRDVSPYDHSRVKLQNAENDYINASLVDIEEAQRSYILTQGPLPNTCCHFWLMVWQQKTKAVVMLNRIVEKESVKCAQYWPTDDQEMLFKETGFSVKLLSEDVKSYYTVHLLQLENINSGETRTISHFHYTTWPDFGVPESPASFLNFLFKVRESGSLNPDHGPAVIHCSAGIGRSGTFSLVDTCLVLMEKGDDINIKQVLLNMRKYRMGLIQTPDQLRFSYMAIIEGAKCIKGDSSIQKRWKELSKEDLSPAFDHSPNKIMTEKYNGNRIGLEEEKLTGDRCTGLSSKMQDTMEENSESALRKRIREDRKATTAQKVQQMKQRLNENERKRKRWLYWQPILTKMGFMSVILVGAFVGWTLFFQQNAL
Briefly: Inhibition of TCPTP (unknown origin).

The target of experiment [9] is T5, Tyrosine-protein phosphatase non-receptor type 1 (Homo sapiens) (UniProt P18031).
T5 sequence (whole entry): T3 sequence (P18031 whole entry)
Briefly: Inhibition of PTP1B (unknown origin) expressed in CHO cells over-expressing human IR assessed as increase in insulin-mediated IR-beta phosphorylation preincubated for 2 hrs followed by insulin challenge for 10 mins by Western blotting analysis. It is filed as cell-based. The essentials: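 CHO cells overexpressing human IR, grown in Ham's F-12 with 10% FBS at 37 °C, 5% CO2. Cells were serum-starved 2 h, then exposed to compound for 2 h (0.2% DMSO vehicle; 1 mM sodium orthovanadate as positive control). They were then stimulated with 10 nM insulin for 10 min. Lysates were run on 8% SDS-PAGE and immunoblotted with anti-pTyr, using β-actin as the loading control.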

The target in experiment [10] is T2, Tyrosine-protein phosphatase non-receptor type 1 (Rattus norvegicus). Briefly: Inhibition of PTP1B in rat L6 cells assessed as insulin-induced Akt phosphorylation at 5 to 10 uM preincubated for 2 hrs followed by insulin challenge for 10 mins by Western blotting analysis. It is filed as cell-based. An outline of the steps:
as §2

Calls of active or inactive are those of the source. The calls are words filed in the database; no cut-off is given here. Some results are limits rather than exact numbers.

Chain of Receptor-type tyrosine-protein phosphatase F (P10586 whole entry): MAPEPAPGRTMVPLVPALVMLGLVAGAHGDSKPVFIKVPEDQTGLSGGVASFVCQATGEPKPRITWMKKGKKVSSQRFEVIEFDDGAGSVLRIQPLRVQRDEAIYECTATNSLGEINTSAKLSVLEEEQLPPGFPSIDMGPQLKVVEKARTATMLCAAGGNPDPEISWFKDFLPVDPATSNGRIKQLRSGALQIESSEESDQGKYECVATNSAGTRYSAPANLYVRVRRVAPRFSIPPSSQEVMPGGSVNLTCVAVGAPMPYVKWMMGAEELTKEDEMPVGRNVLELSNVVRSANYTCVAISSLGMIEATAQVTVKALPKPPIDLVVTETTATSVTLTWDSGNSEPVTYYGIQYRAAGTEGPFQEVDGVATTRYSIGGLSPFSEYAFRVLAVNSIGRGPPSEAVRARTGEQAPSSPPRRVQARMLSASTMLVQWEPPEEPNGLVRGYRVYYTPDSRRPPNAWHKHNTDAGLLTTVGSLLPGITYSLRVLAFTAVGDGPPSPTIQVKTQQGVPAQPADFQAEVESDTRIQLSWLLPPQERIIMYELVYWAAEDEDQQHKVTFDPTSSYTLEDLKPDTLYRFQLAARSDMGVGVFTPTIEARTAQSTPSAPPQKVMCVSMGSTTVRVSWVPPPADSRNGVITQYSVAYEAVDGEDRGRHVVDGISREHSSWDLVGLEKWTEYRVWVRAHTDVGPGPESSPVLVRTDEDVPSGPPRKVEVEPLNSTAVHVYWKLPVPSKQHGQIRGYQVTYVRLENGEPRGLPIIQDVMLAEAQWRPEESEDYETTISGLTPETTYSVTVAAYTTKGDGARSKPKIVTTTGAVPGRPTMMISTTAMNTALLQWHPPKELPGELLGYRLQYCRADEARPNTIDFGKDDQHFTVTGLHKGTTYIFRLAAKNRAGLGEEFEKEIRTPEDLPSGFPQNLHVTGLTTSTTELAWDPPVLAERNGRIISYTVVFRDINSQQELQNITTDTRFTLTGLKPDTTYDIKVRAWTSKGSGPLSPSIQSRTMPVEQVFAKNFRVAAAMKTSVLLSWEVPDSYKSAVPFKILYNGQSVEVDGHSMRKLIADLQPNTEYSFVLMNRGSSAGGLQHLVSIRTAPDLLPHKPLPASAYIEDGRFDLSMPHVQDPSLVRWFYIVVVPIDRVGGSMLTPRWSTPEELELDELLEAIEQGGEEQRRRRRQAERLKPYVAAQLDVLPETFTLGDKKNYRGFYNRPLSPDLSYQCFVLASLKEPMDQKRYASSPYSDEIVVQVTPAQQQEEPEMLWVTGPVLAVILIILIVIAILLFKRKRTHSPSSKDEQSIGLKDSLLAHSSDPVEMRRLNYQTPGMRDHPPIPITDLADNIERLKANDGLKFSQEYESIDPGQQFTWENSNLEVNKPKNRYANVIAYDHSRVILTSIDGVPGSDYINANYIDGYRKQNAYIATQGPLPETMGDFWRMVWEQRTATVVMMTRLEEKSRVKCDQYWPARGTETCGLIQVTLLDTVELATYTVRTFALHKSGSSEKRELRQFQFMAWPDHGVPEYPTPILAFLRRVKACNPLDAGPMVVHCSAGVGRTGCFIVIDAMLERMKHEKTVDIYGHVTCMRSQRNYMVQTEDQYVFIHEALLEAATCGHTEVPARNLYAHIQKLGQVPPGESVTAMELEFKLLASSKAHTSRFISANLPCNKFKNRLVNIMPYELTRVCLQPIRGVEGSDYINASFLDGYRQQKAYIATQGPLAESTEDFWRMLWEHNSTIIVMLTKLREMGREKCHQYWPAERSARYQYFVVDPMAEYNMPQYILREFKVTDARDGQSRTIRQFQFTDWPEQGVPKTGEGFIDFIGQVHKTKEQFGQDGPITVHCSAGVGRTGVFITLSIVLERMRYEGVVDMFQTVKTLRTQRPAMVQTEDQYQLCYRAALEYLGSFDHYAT
Chain of Tyrosine-protein phosphatase non-receptor type 6 (P29350 whole entry): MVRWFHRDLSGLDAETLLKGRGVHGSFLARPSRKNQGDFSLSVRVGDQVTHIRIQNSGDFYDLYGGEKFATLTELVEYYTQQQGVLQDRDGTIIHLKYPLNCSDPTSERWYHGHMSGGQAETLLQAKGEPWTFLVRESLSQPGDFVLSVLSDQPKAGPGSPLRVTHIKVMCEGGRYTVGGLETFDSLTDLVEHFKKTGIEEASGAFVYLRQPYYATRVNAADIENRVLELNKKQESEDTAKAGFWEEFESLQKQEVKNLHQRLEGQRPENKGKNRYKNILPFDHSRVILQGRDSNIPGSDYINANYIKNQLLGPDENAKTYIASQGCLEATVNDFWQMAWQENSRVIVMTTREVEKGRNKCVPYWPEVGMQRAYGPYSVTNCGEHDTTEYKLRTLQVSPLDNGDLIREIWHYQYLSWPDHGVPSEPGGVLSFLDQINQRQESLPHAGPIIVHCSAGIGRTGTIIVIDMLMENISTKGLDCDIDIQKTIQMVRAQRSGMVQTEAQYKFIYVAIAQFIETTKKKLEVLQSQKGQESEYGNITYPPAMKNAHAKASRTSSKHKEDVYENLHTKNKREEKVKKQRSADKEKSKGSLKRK

In the case of `O=C(CCc1c[nH]c2ccccc12)N[C@@H](Cc1ccc(OCc2ccccc2)cc1)c1nc(C(=O)Nc2cc(F)ccc2C(=O)O)c(-c2ccccc2)s1`, the Ratio IC50 in the experiment listed under Homo sapiens stood at 2.6. In addition, the IC50 (commonly the concentration at which inhibition is half-maximal) is 1.62 µM in [1]; more than 20 µM in [2]; 12.6 µM in experiment [5]; 0.54 µM in experiment [6]; 1.42 µM in [8]. The inhibition (usually how much of the control response was suppressed) was 40% in experiment [3], “Dose-dependent effect” in experiment [4], 86% in experiment [7] and “Dose-dependent effect” in experiment [9]. In addition, the inhibition result in [10] is “Active”.

Values taken from ChEMBL document CHEMBL2434820, “Design, synthesis, and biological evaluation of novel 2-ethyl-5-phenylthiazole-4-carboxamide derivatives as protein tyrosine phosphatase 1B inhibitors with improved cellular efficacy” (Eur J Med Chem, 2013).
